Results collected from several papers.
Each line is one published result; the experiments were not run side by side.
Target: Mitogen-activated protein kinase kinase kinase 13 (MAP3K13, Homo sapiens, UniProt O43283)
Residues used in one study (O43283 1-966): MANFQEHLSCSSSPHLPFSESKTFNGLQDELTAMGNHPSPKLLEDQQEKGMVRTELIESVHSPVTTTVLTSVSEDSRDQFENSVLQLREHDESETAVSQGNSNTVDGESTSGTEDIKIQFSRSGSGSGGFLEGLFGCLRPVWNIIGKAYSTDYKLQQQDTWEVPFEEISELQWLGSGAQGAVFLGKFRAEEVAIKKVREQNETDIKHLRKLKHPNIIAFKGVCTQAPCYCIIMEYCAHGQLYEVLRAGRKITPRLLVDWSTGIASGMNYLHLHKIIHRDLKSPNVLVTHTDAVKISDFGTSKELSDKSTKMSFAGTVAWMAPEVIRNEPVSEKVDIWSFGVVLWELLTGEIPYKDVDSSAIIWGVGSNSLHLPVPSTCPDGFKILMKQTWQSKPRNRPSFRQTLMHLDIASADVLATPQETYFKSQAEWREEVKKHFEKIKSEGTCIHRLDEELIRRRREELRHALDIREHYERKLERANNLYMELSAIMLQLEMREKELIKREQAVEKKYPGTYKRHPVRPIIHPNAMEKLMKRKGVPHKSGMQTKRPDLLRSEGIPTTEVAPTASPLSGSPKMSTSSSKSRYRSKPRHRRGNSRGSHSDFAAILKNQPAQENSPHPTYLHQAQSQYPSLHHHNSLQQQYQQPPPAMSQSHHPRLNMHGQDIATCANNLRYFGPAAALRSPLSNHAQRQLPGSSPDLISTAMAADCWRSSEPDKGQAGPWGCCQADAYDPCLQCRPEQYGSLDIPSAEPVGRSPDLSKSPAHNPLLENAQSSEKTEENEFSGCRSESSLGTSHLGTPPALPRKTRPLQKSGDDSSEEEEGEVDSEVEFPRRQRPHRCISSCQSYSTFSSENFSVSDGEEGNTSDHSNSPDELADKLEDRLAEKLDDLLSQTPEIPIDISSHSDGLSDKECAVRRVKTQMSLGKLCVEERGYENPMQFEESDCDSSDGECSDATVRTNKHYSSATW

Compound	effect on	method	concentration	remaining binding [%]
CN(c1nccc(-c2cnn3ncccc23)n1)C1CC1	binding	–	1 µM	18
O=C(Nc1c[nH]nc1C(=O)NC1CCNCC1)c1cc(F)cc(F)c1	binding	competition with immobilised ligand	1 µM	100
COc1ccnn2ncc(-c3ccnc(N(C)C)n3)c12	binding	–	1 µM	21
Cc1c(C(=O)O)cc(-c2ccc(C3CCNCC3)cc2)c2ccc(-c3ccc(C(F)(F)F)cc3)cc12	binding	competition with immobilised ligand	1 µM	100
F[C@@H]1CCN(c2nccc(-c3cnn4ncccc34)n2)C1	binding	–	1 µM	100
O=C(NCCCN1CCOCC1)c1ccc(Nc2ncc(Cl)c(-c3ccc(Cl)s3)n2)cc1	binding	competition with immobilised ligand	1 µM	92
FC(F)(F)Oc1cccc(-c2cnc3ccc(-c4ccncc4)nn23)c1	cell-free assay	competition with immobilised ligand	5 µM	83
CC(=O)C1=C(C)N(c2cccc(C(F)(F)F)c2)C(=O)N[C@@H]1c1ccc(C#N)nc1	cell-free assay	competition with immobilised ligand	1 µM	92.4
c1cncc(-c2cccc(Nc3nccc(NC4CCCCC4)n3)c2)c1	binding	competition with immobilised ligand	10 µM	83
COc1cnc(Nc2cccc(S(N)(=O)=O)c2)nc1N1CCN(c2ccccc2)CC1	binding	competition with immobilised ligand	1 µM	96
Cc1cnc(Nc2ccc(C(=O)N3CCC(N4CCCC4)CC3)cc2)nc1-c1cc2ccccc2s1	binding	competition with immobilised ligand	1 µM	25
CN(CCCC(F)(F)F)c1nccc(-c2cnn3ncccc23)n1	binding	–	1 µM	100
O=C(NC[C@@H]1[C@H]2CN(C(=O)OCc3cc(C(F)(F)F)cc(C(F)(F)F)c3)C[C@@H]12)c1ccc2[nH]nnc2c1	cell-free assay	competition with immobilised ligand	1 µM	86
O=C(c1ccc(Nc2ncc(Cl)c(-c3cc4ccccc4s3)n2)cc1)N1CCC(N2CCCC2)CC1	binding	competition with immobilised ligand	1 µM	46
CO[C@@H](C)c1c(Nc2ccc([C@H](N(C)C(=O)C3CCS(=O)(=O)CC3)C(F)(F)F)cc2)cnc2cc(Cl)nn12	cell-free assay	competition with immobilised ligand	1 µM	78
C[C@@H]1CCN(c2nccc(-c3cnn4ncccc34)n2)C1	binding	–	1 µM	71
CN1CCN(c2cnc3c(C4CCN(C(=O)c5ccc(OC(F)(F)F)cc5N)CC4)ncnc3c2)CC1	cell-free assay	competition with immobilised ligand	1 µM	100
CNC(=O)[C@@H]1CC[C@@H](n2c(-c3ccc4cnccc4c3)nc3ccc(C(=O)NCc4cccc(C(N)=O)c4)cc32)C1	binding	competition with immobilised ligand	1 µM	100
O=C(NCCCC1CCCCC1)c1ccc(CNC(=O)c2cnn(-c3ccccc3)c2C(F)(F)F)cc1	cell-free assay	competition with immobilised ligand	0.1 µM	100
CC1CCCN1c1nccc(-c2cnn3ncccc23)n1 (centres unmarked)	binding	–	1 µM	100
